The values that follow come from the RNAGym collection of RNA variant scans (doi:10.1126/science.aae0568).

This sample holds only a part of the variants without activity.

The labels stand for the following.
B1: tRNA (parent)
chain: GUUCCGUUGGCGUAAUGGUAACGCGUCUCCCUCCUAAGGAGAAGACUGCGGGUUCGAGUCCCGUACGGAACG

The variants in the data set derive from B1. Kind of data set: yeast fitness relative to wild type (ratio to wild type); higher = fitter; tRNA-Arg(CCU), competitive growth, 37 C, YPD. In short, it runs like this:
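Variants of the tRNA-Arg(CCU) gene were chemically synthesised with a 3% per-site mutation rate across 69 sites and placed at the native genomic locus in Saccharomyces cerevisiae. Six parallel replicates of the pooled strains were competed in YPD at 37°C for 24 hours, and gene amplicons from the start and end populations were read by 100-nucleotide paired-end sequencing. Darwinian fitness relative to wild type was derived from changes in genotype frequencies. Genotypes required ≥ 100 starting reads, and estimates < 0.5 were set to 0.5.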
For GUUCCGUUGGCGUAAUGGUAACGCGCCUCCCUGCUUAGGAGAAGACUGCGGGUUCGUGUCCCGUACGGAACG, the yeast fitness is not above 0.5.
On to GUUCCGUUGGCGUAAUGGUAACGCGUCUCUCUCCAAAGGAGAAGACUGCGAGUUCGAGUCCCGUACGGAACG, for which the yeast fitness was not above 0.5.
As to GUUGCGUGGGCGUAAUGGUAACGCGUGUCCCUCCUAAGGAGAAGACUGCGGGUUCGAGUCCCGUACGGAACG, the yeast fitness is 0.567.
With GUUCCGUUGGUGUAAUGGUAACGCGUCUCCCUCCUAGGGAGAAGACUGCGAGUUCGAGUCCCGUACGGAACG, the yeast fitness came to 0.568.
As for GUUCCGUUGGCGUGAUGGUAACGCGUCUCACUCCUAAGGAGAAGAUUGCGGCUUCGAGUCCCGUAUGGAACG, the figure is not above 0.5.
Turning to GUUCCGUUAGCGUCAUGGUAACGCGUCUCCCUCCCAAGGAGAAGACUGCGGGUUCGAGUCCCGUACGGAACG, the yeast fitness was not above 0.5.
As for GUUCCGUUGGCGUAAUGGUAACGUGUCUCCCUCCUAAGGAGAAGACUGCGGGUUCGAGUCCCGUACGGACCG, the figure is 1.04.
As for GUUCUGUUGGCGUAAUGGUAACGCGUCUCCGUCCUAAGGAGAAGACUGUGGGUUCGAGUCGCGUACGGAACG, the figure is not above 0.5.
As for GUUCCGUUGGCGUAAUGGUAACGCGUCUCCCUCCUAAGGAGAAGACUGCGGGUUCGAGUCCCAUAGGGGACG, the figure is not above 0.5; as for GUUCCGUUGGCGUAAUGGUAAUCCGUCUCCCUCCUAAGGAGAAGACUGCGGCUUCGAGUCCCGUACGGAACG, not above 0.5.
On to GUUCCGUUGGCGUGAUGGUAACGCGUCUCCCUCCUAAGGAGAAGACUGCGGGUUCGACUCCCGUAAGGAACG, for which the yeast fitness is not above 0.5.
As for GUUCCGUUGGCGUAAUGGUAACGCGUCUUCCUCCUAAGGAGAAGACUGCGGGUUCGAGUCCCGGACGGAACG, the figure is 0.748.
As for GGUCCGUUGGCGUAAUGGUAACGCCUGUCCCUCUAAAAGAGAAGACUGCGGGUUCGAGACCCGUACGGAACG, the figure is not above 0.5; as for GUUCCGUUGGCGGAAUGGUAACGCGUCUCCCUCCUAAGGAGAAGACUGCGGGUUCGAGUCCCGUACGGUACG, 0.931.
As for GUUCCGUUGGCGUAAUGGUAACGCGCCUCCCUCCUAAGGAGAAGACUGCGGGCUCGUGUCCCGUAGGGAACG, the figure is not above 0.5.
As to GUUCCGUUGGCGUAAUGGUAACGCGUCUCCCUUCUAAGGAGAAGGCUGAGGGAUCGAGUCCCGUACGGAACG, the yeast fitness was not above 0.5.
As for GUUCCGUUGGCGUAAUAGUAACACGUCUCCCUCCUAAGGAGAAGACUGCGGGUUCGAGUCCCGUAAGGAACG, the figure is 0.776; as for GUUCGGUUGAGGUAAGGGUAACGCGUCUCCCUGCUAAGGAGAAGACUGCGGGUUCGAGUCCCGUACGGAACG, 0.551; as for GUUGCGUUGGCGUAAUGGUACAGCGUGUCCCUCUUAAGGAGAAGACUGCGGGUUCAAGUCCCGUACCGAACG, not above 0.5.
As to GUUCCAUCGGCGUUAUGGUAACGCGUCUCCCUCCUAAGGAGAAGACUGCGGGUUCGAGUCCCGUACGGAACG, the yeast fitness was found to be 0.564.
As for GUUCUGUUGGCGUAAUGGUAACGCAUCUCCCUCCUAAGGAGAAGGCUGCCGGUUCGAGUCCCGUACGGCACG, the figure is not above 0.5.
As to GUUCCGUUGGCGUAAUGGUAACGCGUCUCCCUCCCAAGGAGAAAACUCCGGGUUGGAGUCCCGUACGGUACG, the yeast fitness was not above 0.5.
Consider GUUCCGUUAGCGUAAUGGUAACGCGUCUCCCUCCUAAGGAGAAGACUGCGGGUUCGAGUCCCGUACGGGACG, for which the yeast fitness came out at 0.953.
For the variant GUUCCGUUGGCGUAAUGGUAAAGCGUCUUCCUCCUAAGGAGAAGACUGCGGGUUUGAGUCCCGUACGGAACG, the yeast fitness stood at 0.579.
As for GUUCCGUUGGCGUAAUGGUAAGGCGUCUCCCUCCUAAGAAGAAGACUGCGGGUUCGAGUCCCGUACCGAACG, the figure is 0.526; as for GUUCCGUUGGUGUAAUGGUAACGCGUCUCCCUCCUAAGGAGAAGACUGCGGGUUCGACUCUCGUACGGAACG, 0.65; as for GUUACGUUGGCGUAAUGGUAACGCGUCUGCCUCCUACGGAGAAGACUGCGGGUACGAGUCCCGUACGGAACG, not above 0.5.
As for GUUCCGUUGGCGAAAUGGUAACGCGUCCCCCUCCUAAGGAAAAAACUGCGGGUUCGAGUCCCGUACGGAUCG, the figure is not above 0.5.
In the case of GUUCCGUUGGCGUAAUGGUAACGCGUCUUCCUCCUAAGGAGAAGACGGGGGGUUCGAGUCCCGUACGGAGCG, the yeast fitness was not above 0.5.
As for GUUCCGUUGGCGUAAUGGUAACGCGUCUCCCUCCUAGGGAGAAGACUGCGGAUUGGAGUCCCGUACGGAACG, the figure is 0.516; as for GUUCCGUUGGCGUAAUGGUAACGCGUCUCCCUCCUAAGGAGAAGACUGCGGGUUCGAGUCCAGUAGGGAACG, 0.718.
As for GUUCCGUUGGCGUAGUGGUAACGCGUCUCCCUCCUAAGGAGUAGACUGCGGGUUCGAGUCCCGUACGGAACG, the figure is 0.971.
GUUCCGUUGGCGUAAUGGUAACGCGUCUCCCUCCUCAGGAGAAGACUGCGGGUUCGAGUCCGGUACGGAACG: the yeast fitness is 0.575.
As for GUUCCGUUGCCGUAUUGGUAACGCGUCUGCCUCCACAGGAGAAGACUGCGGGUUCGAGUCCCGUGGGGAACG, the figure is not above 0.5; as for GUUCCGUGGGCGUAAUGGUAACGCGUCUCCCUCCUAAGGAGAAGACUGCGGGUGCCAGUCCCGUACGGAACG, not above 0.5; as for GUUCUGUUGGAGUAAUGGUCAGGCGUCUCUGUCCUAAGGAGAAGACUGCGGGUUCGAGUCCCGUACGGAACG, not above 0.5.
As for GCUCCGUUGGCCUAAUGGUAACGCGUCUCCCUCCUAAGGCGAAGACUGCGGGUUCGAGUCCCGUACAGAACG, the yeast fitness is not above 0.5.
In the case of GUUCCGUUGGCGUAAAGGUAACGCGUCUCCCUCCUACGGAGAAGACUCCGGGUUCGAGUCCCGUACGGAACG, the yeast fitness was found to be 0.546.
As for GUACCGUUGGCGUAAUGGUAACGCAUCUCCCUCCUAUGGAGAAGACUGCGGGUUCGAGUCACGUACGGAACG, the figure is not above 0.5; as for GUUCCGUUGGUGUAAUGGUAACGCGUCUCCCUCCUAAGGAGAAGGCUGCGGGCUCGAGUCCCGUACGGAACG, 0.637; as for GUUCCGUUGGCGUACUGGUAACGCGUCUCCCUCCUAAGGAGAAGACUGCGGGUUCGAAUCCCGUACGAAACG, 0.611.
As for GUCCCGUUGGCGUAAUGGUAACGGGUCUCCUUCCUAAGGAGAAGACUGCGGGUUAGAGUCCCGUACGGAACG, the figure is not above 0.5; as for GUUCCGUUGGUGUAAUGGUAACGCGUCUCCCUCCUAAGGAGAAGACUGCGGAUUCGAGUCCCGUUCGGAACG, 0.567; as for GUUCCGUUGGCGUAAUGGGAACGCGUCUCCCUCAUAAGGAGAAGACUGCAGGUUCGAGUCCCGUACGGAACG, not above 0.5.
For GUUCCGUUGGCGUAAUGGUAACGCGUCUCCCUCCUCAGGAGGAGACUGCGGGUUCGAGUCCCGUACGGAACG, the yeast fitness amounted to 0.633.
As for GUUCCGUUGGCGUAAUGGUAUCGCGUCUCCCUCCUAAGGAGAAGACUGCCGGUUCGAGUCGCGUACGGAUCG, the figure is not above 0.5; as for GUUCCGUUGGUGUAAUCGUAACGCGUCUCCCUCCUAAGGAGAAGACUGCGGGUUCGAGUCCUGUACGGUACG, 0.567.
As for GUUCGGUUGGCGUAAUGGUAACGCGUCUCCCUCCUAAGGAGAAGACUGCGGGUUCGAGUCCCGUCCGGAACG, the figure is 0.775.
As for GUUACGUUGGCGUAAUGGUAAGGCGUCUUCCUCCCAAGGAGAAGACUGCGGGUUCGAGUCCCGUACGGAACG, the figure is not above 0.5; as for GUUCCGUUGGCGUAAUGGUAACGCGUCUCCCUCCUAAGGAGAAGGCUGCGGGUUCGAGUCCGGUACGGAACG, 0.832; as for GUUCCGUUGGCAUAAUGGUAACGCAUCUCCCUCCUAAGGAGAAGACUGCGGGUUCGAGUCCGGUACGGAACG, not above 0.5.
With GUUCUGUUGGCGUGAUGGUAACGCGUCUCCCUCCUAAGGAGAAGACUGCCGGUUUGGGUCCCGUACGGAACG, the yeast fitness was determined as 0.675.
As for GUUCCGUCGGCGUGAUGGUAACGCGUCUCCCUCCUAAGGAGAAGACUGCGGGUUCCAGUCCCGUACGGAACG, the figure is not above 0.5.
As for GUUCCGUUGCCGUAAUGGUAAAGGGUUUCCCUCCUAAGGAGAAGACUGCGGGAUCGAGUCCCGUACGGAACG, the figure is 0.543; as for GUCCCGUUGGCAUAAUGGUAACGCGUCUCCCUCCUAAGGAGAAGACUGCGGGUUCGCGUCACGUACGGCACG, not above 0.5; as for GUUCUGUUGGCGUAAUGGUAACGCGUCUACCUCCUAAGGAGAAGACUGCGGGUUCGAGUCCAGUACGGAACG, not above 0.5.
As for GUUCCGUUGGCGUAAUGGUAACGCGUCUUCCUCAUAAGGAGAAGACUGCGGGUUCGAGUCCCGUACGGAUCG, the figure is not above 0.5; as for GUUCCAUUGGCGUAAUGGUAACGCGCCUCCCUCCUAAGGAGAAGACUGCGGGUUCGAGUCCUGUACGGAACG, not above 0.5.
Regarding GUGCCGUUGGCGUAAUGGUAACGAGUCUCCCUCAUAAGGAGAAGAGUGCGGGUUCGAGUCCCGUACGGAACG, the yeast fitness was 0.581.
As for GUUCCCUUGGCGUAAUGGUAACGCGUCUCCCUCUUAAGGAGAGGACUACGGGUUCGGGUCCCGUACGGAACG, the figure is not above 0.5.
As to GUUCUGUUGGCGUAAUGGUAACGCGUCUCCCUCCUAAGGAGAAGAUUGCCGGUUCGAGUCUCGUACGGAACG, the yeast fitness is not above 0.5.
For the variant GUUCCGUUGGCGUAAUGGUAAGGCGUCUGCCUCCUAAGGAGAAGACUGCGGGUUCGAGUCCCGUACGCAACG, the yeast fitness was not above 0.5.
As for GUUCCGUUGGCGUAAUGGUAACGCGUCUCACUCCUAAGGAGAAGAUUGCGGGUUUGAGUCCCGUACGGAACG, the figure is 0.573.
As for GUUCCGUCGGCGUAGAGGUAACGCGUCUCCCUCCUAAGGAGAAGAUUGCGGGUCCGAGUCCCGUACGGAACG, the figure is 0.601; as for GUUCCGUCGGCGUAAUGGUAACGCGUCUCCCUCCUAAGGAGAAGACUGCCGGUUCGAGUCCCGUACGGAACG, 0.663.
As for GUUCCGUUGGCAUAAUGGUAACGCGUCUCCCUCCUAAGCAGAAGACUGCGGGUUCGAGUCCCGUACGGAACG, the figure is 0.896; as for GUUCCGUUGGCGUAAUGGCAACGCGCAUCGCUCCUAAGGAGAAGACUGCGGGUACAAGUCCCGUACGGAACG, not above 0.5; as for GUUGCGUUGGCGUAAUGGUAACGCGUCUCCCUCCGAAGGAGCAGACUGCGGGUUCGAGUCCCGUAUGGAACG, not above 0.5.
On to GUUCCGUUCGCGUAGUGGUAACGCGUCUCCCUCCUAAGGAGAAGACUGCGGGUUCGACUCCCGUACGGAACG, for which the yeast fitness came out at 0.564.
As for GUGACGUUGGCGUAAUGGUAACGCGUCUCCCUCCUAAGGUGAAGACUGCGGGUUCGAGUCCCGUAAGGCACG, the figure is not above 0.5; as for GUUCCAUUGCCGUAAUGGUAACGCGUCUCCCUCUUAAGGCGAAGACUGCGGGUUCGAGUCCCGUACGGAACG, not above 0.5; as for GUUCCGUUGGCGUAUUGGUAACGCGUCUCCCUCCUAAGGAGGAGACUGCGGGUUCGAGUCCCGUACGGAACG, 0.746.
As for GUUCCGUUCGCGUAAUGGUAACGCCUCUCCCUCCUAAGGAGAAGACUGCGGGUUCGAGUCCCGUAUGGACCG, the figure is 0.55; as for GUUCAGUUGGCGUAAUGGUAACGCGUCUCCCUCCUAAGGAGAAGACUGCGGGUUCGAGUUGCGUACGGAACG, not above 0.5; as for GUUCCGUUGGCUUAAUGGUAACGCGUCUCCCUCCUGAGGAGAAGACUGCGGGUUCGAGUCCCGUACGGAACG, 0.758.
